Hits are enriched below; roughly 4.7% of the tested compounds scored in any of these assays.
MrgX1 allo act: human MrgX1 positive allosteric modulation, primary screen; Q96LB2; MrgX1-HEK293, Fluo-4 calcium flux, FDSS; active compounds read high; B-score at 10 µM; hit rate 0.63% among 310,000; AID 588675;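 active = plate-corrected calcium response at least 3 library SD above typical, normal starting fluorescence, not activating the receptor alone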;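 note: compound read alongside a low EC10 to EC30 dose of BAM8-22 agonist; peak minus trough fluorescence over baseline measured at the second addition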
Target sequence (Q96LB2 whole entry, looked up): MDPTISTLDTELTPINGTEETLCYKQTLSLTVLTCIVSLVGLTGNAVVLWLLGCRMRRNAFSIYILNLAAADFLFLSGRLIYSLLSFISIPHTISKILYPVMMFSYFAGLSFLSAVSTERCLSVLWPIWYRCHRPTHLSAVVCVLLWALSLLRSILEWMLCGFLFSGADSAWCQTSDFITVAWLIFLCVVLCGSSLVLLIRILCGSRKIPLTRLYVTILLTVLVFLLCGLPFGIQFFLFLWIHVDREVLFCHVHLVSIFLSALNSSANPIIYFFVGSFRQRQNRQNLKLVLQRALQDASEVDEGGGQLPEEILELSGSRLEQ
RGS4 pot: potentiators or activators of RGS4 | AID 463111 | hit rate 0.92% among 310,000 | B-score at 10 µM | HEK293 M3R/inducible RGS4, carbachol calcium flux Fluo4; active compounds read low;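 active = B-score of the integrated calcium signal more than 4 SD below the library mean, with starting fluorescence not abnormally high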;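 note: negative B-score means reduced calcium response which marks RGS4 activation or potentiation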
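Detection: kinetic calcium fluorescence imaging with Fluo4-AM dye, 2 µM / Material: HEK293 cells with stable M3R and inducible RGS4 / Schedule: recording 10 s baseline at 1 Hz, 100 s post-agonist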
MrgX1 ag: activates human MrgX1 receptor signaling; Q96LB2; MrgX1-HEK293 cells, Fluo-4 calcium fluorescence, agonist mode; active compounds read high; B-score at 10 µM; hit rate 0.44% among 310,000; AID 588627;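 active = calcium response B-score plate-corrected fluorescence ratio at least 3 library SD, with starting fluorescence B-score inside 5 SD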
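Test system: Stable human MrgX1 HEK293 cell line | Schedule: Overnight plating before 1 h dye loading | Read-out basis: Baseline-normalised fluorescence change ratio, B-scored | Detection: Kinetic calcium dye fluorescence, Fluo-4 NW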
MrgX1 antag: blocks BAM8-22 activation of human MrgX1 receptor; Q96LB2; MRGX1-HEK293 calcium flux, Fluo-4, BAM8-22 antagonism; active compounds read low; B-score at 10 µM; hit rate 1.3% among 310,000; AID 588676;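 active = calcium-response B-score plate-corrected more than 3 library SD below zero, starting fluorescence within 5 deviations, no agonist response on first addition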;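 note: peak minus trough fluorescence over baseline after final BAM8-22 challenge near maximal dose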
RGS4 inh: inhibitors of human RGS4 | P49798 | HEK293 M3R/RGS4 inducible, Fluo-4 calcium flux; active compounds read high; triggered by carbachol at its EC20 | B-score at 10 µM | hit rate 0.45% among 310,000 | AID 463165;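 active = B-score, a plate-corrected calcium signal, over three deviations above library mean, with baseline fluorescence within five deviations of library mean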;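 note: RGS4 expression induced by doxycycline in cells with stable M3 receptor; B-score is computed from the integrated fluorescence ratio over baseline after carbachol; higher B-score means a larger calcium signal and so more RGS4 inhibition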
Target sequence (P49798 whole entry, looked up): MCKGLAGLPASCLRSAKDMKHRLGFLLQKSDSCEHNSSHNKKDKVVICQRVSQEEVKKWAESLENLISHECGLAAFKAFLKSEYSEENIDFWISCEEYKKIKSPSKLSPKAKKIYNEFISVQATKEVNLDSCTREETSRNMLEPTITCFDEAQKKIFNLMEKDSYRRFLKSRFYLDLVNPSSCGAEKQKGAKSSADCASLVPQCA
Cl transport mod: KCC2 (human) Cl- transport modulation; Q9H2X9; B-score of Tl+ flux slope (higher = more flux/activation; lower = inhibition) at 10 µM; hit rate 2.2% among 190,000; KCC2 cells, thallium flux FluoZin-2 fluorescence;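 active = thallium flux slope and its plate-corrected score both differing from the plate sample mean at a set confidence after two filtering rounds, in either direction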;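 note: slope of fluorescence scaled to starting intensity during 10 to 20 s after thallium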
* marks the source's active call; other numbers are inactive results; i = inactive; nt = no result shown.

SMILES	MrgX1 allo act	RGS4 pot	MrgX1 ag	MrgX1 antag	RGS4 inh	Cl transport mod
Cc1ccccc1NC(=S)NC(=O)c1cncc(Br)c1	i	i	i	i	i	29*
Cc1cc(OCC(=O)Nc2cnn(CCCC(=O)O)c2)ccc1Cl	i	i	i	i	i	nt
Cc1ccc(NC(=O)CCNS(=O)(=O)c2cc(Br)cnc2N)cc1Cl	i	i	i	i	i	1.2
CCOC(=O)C(=NCC1CCCO1)NNc1ccccc1Cl (centres undefined)	i	i	i	i	i	-0.34
Cc1ccc2cc(CN(CC3CCCO3)C(=O)c3cccs3)c(=O)[nH]c2c1 (centres undefined)	i	i	i	i	i	nt
N#Cc1ccc(C(=O)Nc2nnc(-c3cccs3)o2)cc1	i	i	i	i	i	6.7*
Cc1ccc(C(=O)N2CCN(S(=O)(=O)c3ccc(Br)cc3)CC2)o1	i	i	i	i	i	nt
CCOC(=O)N1CCN(CC(=O)N2c3ccccc3Sc3ccccc32)CC1	i	i	i	i	i	nt
CS(=O)(=O)N1CCN(c2ccccc2NC(=O)Nc2cccc(Cl)c2)CC1	i	i	i	i	i	nt
CNCc1ccccc1Sc1ccc(O)c(O)c1	i	-7.5*	i	-5.7*	i	-0.33
Cc1c(C=O)c2ccccn2c1C(=O)c1cccc([N+](=O)[O-])c1	i	i	i	i	i	-0.89
COc1ccccc1NC(=O)c1[nH]c(C)c(C(C)=O)c1C	i	nt	i	i	nt	0.47
Cc1ccc(C)c(NC(=O)C(Sc2nc3ccccc3c(=O)n2CC(C)C)c2ccccc2)c1 (centres undefined)	i	-7.3*	i	i	i	0.94
Cc1oc(C)c2c(=O)ccc3c(c12)OC(N)=C(C#N)C3c1ccccc1Cl (centres undefined)	i	i	i	i	i	-0.21
Fc1ccccc1CNc1nc(-c2cccnc2)nc2ccccc12	i	-9.1*	38*	i	i	nt
CC(=O)NS(=O)(=O)c1ccc(NC(=O)CC(C)c2ccccc2)cc1 (centres undefined)	i	i	i	i	i	0.63
CCOC(=O)N1CCN(c2nc(-c3cccs3)nc3ccccc23)CC1	i	-7.3*	i	i	i	nt
Cc1cccc(C(=O)NC(=S)NNC(=O)c2ccc(Cl)cc2)c1	18*	i	i	i	i	42*
Cc1coc2cc3oc(=O)c(CC(=O)N[C@@H](CC(C)C)C(=O)O)c(C)c3cc12	i	i	i	i	i	nt
CCN(CC)CCCN1C=C2C(=O)C(C)(OC(=O)CCC(=O)OC)C(=O)C=C2C=C1C1CC1 (centres undefined)	i	i	i	-5.5*	i	nt
CCN(CC)CCNC(=O)CCCNC(=O)Cn1cnc2sc(C)c(C)c2c1=O	i	i	i	-9.1*	i	nt
CCN(CC)C(=O)CN(c1cc2c(cc1OC)oc1ccccc12)S(=O)(=O)c1ccccc1	i	nt	i	-9.1*	nt	-1.2
O=[N+]([O-])c1cc([N+](=O)[O-])c2cc3ccccc3nc2c1	i	i	28*	i	14*	nt
c1ccc(Cc2ccc(OCCCNC3CCCC3)cc2)cc1	i	-12*	i	i	i	1.4
c1ccc2sc(N3CCOCC3)nc2c1	i	i	i	i	i	0.51
SMILES	MrgX1 allo act	RGS4 pot	MrgX1 ag	MrgX1 antag	RGS4 inh	Cl transport mod
N#C/C=C1/NC(=O)c2ccccc2S1	i	i	i	i	i	19*
O=C(CN1C(=O)COc2ccc(S(=O)(=O)N3CCCCCC3)cc21)NCc1ccc(F)cc1	i	i	i	i	i	nt
COc1cc(/C=C2\SC(=S)N(N(C)c3ccccc3)C2=O)ccc1O	i	i	34*	i	i	0.011
COc1cccc(Nc2ncnc3sccc23)c1	i	i	i	i	i	nt
CNC(=S)N/N=C(\C)c1ccc(C)c(C)c1	i	i	i	i	i	5.1*
O=C(COc1cc2oc(=O)cc(-c3ccccc3)c2cc1Cl)NC(Cc1c[nH]c2ccc(O)cc12)C(=O)O (centres undefined)	i	i	i	i	i	nt
CCOC(=O)CSc1nc2cc(S(=O)(=O)N3CCOCC3)ccc2n1CC	i	i	i	i	i	nt
N#C/C(=C\c1ccccn1)c1nc2ccccc2s1	i	i	i	-7.2*	i	0.33
CCc1nn2c(=O)cc(COc3ccc(/C=C4\C(=N)N5N=C(C)SC5=NC4=O)cc3)nc2s1	9.4*	i	i	-4.5*	i	-0.85
COc1ccc(N(CC(=O)Nc2cccc(C)c2)S(=O)(=O)c2ccc(C)cc2)cc1OC	i	i	i	i	i	nt
CCOc1cccc2sc(N(CCCN(C)C)C(=O)c3ccc(S(=O)(=O)N(CC)Cc4ccccc4)cc3)nc12	i	-7.7*	i	i	i	nt
C/C(=N\NC(=S)NC(C)C)c1cccc([N+](=O)[O-])c1	i	i	i	i	i	2.1
Cc1nn(CCCC(=O)NCc2ccc(F)cc2)c(=O)c2nccn12	i	i	i	-5.5*	i	nt
CC(=O)c1ccc(N=C2C(=O)Nc3ccccc32)cc1	i	i	29*	i	i	nt
Cc1nc(NCC(c2ccccc2)N(C)C)c2c(C)c(C)sc2n1 (centres undefined)	i	-9.5*	i	i	i	nt
OCCn1ccc(-c2ccccc2OCc2ccc(F)cc2)n1	i	i	i	i	i	nt
Cc1ncc([N+](=O)[O-])n1CC(=O)Nc1cc(Cl)ccc1Cl	i	i	i	i	i	nt
O=C(Nc1ccccc1N1CCN(C(=O)c2ccccc2)CC1)c1ccc(Cl)cc1	i	i	i	i	i	0.0066
O=C(O)CC/C(=N\Nc1ccc([N+](=O)[O-])cc1)c1ccccc1	i	i	i	-5.9*	i	nt
O=C(COC(=O)c1ccc(-c2ccc([N+](=O)[O-])cc2)o1)NC(=O)NC1CCCCC1	i	-7*	i	i	i	-0.91
CCc1ccc(C(=O)Nc2ccc3nc(C)ccc3c2)cc1	i	i	i	i	i	nt

Compound activity: PubChem, several laboratories
